Reference: ChEMBL document CHEMBL4350958, “Rational Design of Short Peptide Variants by Using Kunitzin-RE, an Amphibian-Derived Bioactivity Peptide, for Acquired Potent Broad-Spectrum Antimicrobial and Improved Therapeutic Potential of Commensalism Coinfection of Pathogens” (J Med Chem, 2019)
The source made the active and inactive calls. No cut-off for these calls is given here.

Assays:
Escherichia coli [1] = assay: Induction of cytoplasmic membrane depolarization in Escherichia coli ATCC 25922 assessed as fluorescence intensity at 2 uM up to 3000 secs by DiSC3-5 dye-based fluorescence spectrophotometric method
Procedure, shortened: (§1)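 Mid-log E. coli ATCC 25922 (OD600 0.05) loaded with 0.4 μM DiSC3-5 and 100 mM K+ in 5 mM HEPES pH 7.4 with 20 mM glucose until fluorescence stabilized. Peptide added in a 1-cm cuvette and fluorescence (ex 622, em 670 nm) recorded 0–3000 s. Triplicate, three biological replicates.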

Escherichia coli [2] = assay: Induction of outer membrane permeabilization in Escherichia coli ATCC 25922 at 1 to 64 uM by NPN-dye based assay; assay type: organism-based
Procedure, shortened: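 Mid-log E. coli ATCC 25922 (OD600 0.2) with 10 μM NPN in 5 mM HEPES pH 7.4 with 5 mM glucose for 30 min, background subtracted (ex 350, em 420 nm). Mixed with equal volume of peptide (1 to 64 μM) and fluorescence followed to plateau. Uptake normalised to 10 μg/mL polymyxin B. Three independent experiments, each with three technical replicates.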

RAW264.7 = assay: Cytotoxicity against mouse RAW264.7 cells assessed as cell viability at 2 to 64 uM measured after 18 to 24 hrs by MTT assay relative to control; assay type: cell-based; settings: raw264.7, 64 µM
Procedure, shortened: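 MTT assay: RAW264.7 cells seeded at 1.0–2.0×10^4 per well and exposed to peptide (2–64 µM) for 18–24 h at 37 °C in 5% CO2. MTT (0.5 mg/mL) added for 4 h, formazan dissolved in DMSO, read at 570 nm. At least three independent experiments with triplicate wells.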

[3] = Conformational stability in 50% trifluoro-ethyl alcohol assessed as alpha-helical structural propensity at 35 uM by CD spectra analysis; assay type: physicochemical
Procedure, shortened: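 CD spectra from 190 to 250 nm of peptide at 35 μM in 10 mM PBS, 30 mM SDS micelles or 50% TFE, recorded in a 1.0-mm quartz cell. Ellipticity was converted to mean residue ellipticity. Three independent scans, each averaged over more than 3 runs.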

Escherichia coli [4] = assay: Induction of morphological changes in Escherichia coli ATCC 25922 assessed as pore formation at MBD measured after 1 hr by transmission electron microscopic analysis; assay type: functional, organism-based
Staphylococcus aureus [5] = assay: Induction of morphological changes in Staphylococcus aureus ATCC 29213 assessed as […] at MBD measured after 1 hr by transmission electron microscopic analysis; assay type: functional, organism-based
Escherichia coli [6] = assay: Disruption of plasma membrane integrity in Escherichia coli ATCC 25922 at MBC measured after 30 mins using FITC-labeled compound by propidium iodide staining-based microscopic analysis; assay type: organism-based
Procedure, shortened: (§2)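 E. coli ATCC 25922 or S. aureus ATCC 29213 (OD600 0.2) incubated with FITC-labeled peptide at 1×MBC, 37 °C, 30 min. Cells washed, resuspended with PI (10 μg/mL) in PBS, smeared and imaged by superresolution microscopy using 488 and 535 nm filters for FITC and PI. Peptide-free cells served as controls. Three independent scans.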

Escherichia coli [7] = assay: Bactericidal activity against Escherichia coli ATCC 25922 assessed as reduction in bacterial growth at MBC measured within 30 mins by time-kill assay relative to control; assay type: functional; set-up: scale not given: the % may be the effect or the level left
Procedure, shortened: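 Time-kill assay. Cells at a final 0.5–1 × 10^5 CFU mL−1 were exposed to peptide at 1×MBC. Aliquots were removed at different times to calculate the survival rate against an untreated control. Mean of three independent experiments, each with three technical replicates.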

Escherichia coli [8] = assay: Induction of cytoplasmic membrane depolarization in Escherichia coli ATCC 25922 assessed as fluorescence intensity at 4 uM up to 3000 secs by DiSC3-5 dye-based fluorescence spectrophotometric method; procedure, shortened: as §1
Pseudomonas aeruginosa [9] = assay: Antibacterial activity against gentamicin-resistant Pseudomonas aeruginosa ATCC 27853 measured after 24 hrs; assay type: functional, organism-based
Procedure, shortened: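 Broth microdilution modified from NCCLS. Mid-log bacteria at (0.5–1) × 10^5 CFU mL−1 in MHB, mixed with peptides serially diluted in 0.2% BSA. Incubated 24 h at 37 °C, read at A492. MIC taken as lowest concentration giving 95% growth inhibition. At least three independent experiments, each with three technical replicates.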

Candida albicans [10] = assay: Antifungal activity against Candida albicans cgmcc2.2086 infected in C57BL/6 mouse model of keratitis assessed as reduction in fungal colonies in eyeballs at 5 mg/ml administered as topical eye drop every 5 mins for first 4 hrs and every 30 mins for next 7 hrs measured post-last dose by agar plate method relative to control; assay type: functional; set-up: scale not given: the % may be the effect or the level left
Candida albicans [11] = assay: Antifungal activity against Candida albicans cgmcc2.2086 infected in C57BL/6 mouse model of keratitis assessed as appearance of transparent irises at 1 to 5 mg/ml administered as topical eye drop every 5 mins for first 4 hrs and every 30 mins for next 7 hrs measured post-last dose; assay type: functional, organism-based
Escherichia coli [12] = assay: Induction of morphological changes in Escherichia coli ATCC 25922 assessed as appearance of intracellular empty area at MBD measured after 1 hr by transmission electron microscopic analysis; assay type: functional, organism-based
Staphylococcus aureus [13] = assay: Induction of morphological changes in Staphylococcus aureus ATCC 29213 at MBD measured after 1 hr by atomic force microscopic analysis; assay type: functional, organism-based
Pseudomonas aeruginosa [14] = assay: Bactericidal activity against gentamicin-resistant Pseudomonas aeruginosa ATCC 27853 incubated for 24 hrs followed by replating on agar plate and measured after overnight incubation; assay type: functional, organism-based
Lipopolysaccharide (LPS) = assay: Displacement of BODIPY-TR-cadaverine from Escherichia coli O111:B4 LPS at 64 uM after 1 hr by spectrofluorophotometric method relative to control
Procedure, shortened: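 E. coli O111:B4 LPS (50 μg/mL) preloaded 4 h with BODIPY-TR-cadaverine (5 μg/mL) in 50 mM Tris, pH 7.4. Mixed 1:1 with peptide (1–64 µM series), 1 h at 37 °C, then fluorescence read. Expressed as %ΔF: 0% is probe with LPS and no peptide, 100% is probe with LPS plus 10 μg/mL polymyxin B. Three technical replicates.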

Staphylococcus aureus [15] = assay: Disruption of plasma membrane integrity in Staphylococcus aureus ATCC 29213 at MBC measured after 30 mins using FITC-labeled compound by propidium iodide staining-based microscopic analysis; assay type: organism-based; procedure, shortened: as §2
Escherichia coli [16] = assay: Induction of morphological changes in Escherichia coli ATCC 25922 assessed as cell content leakage at MBD measured after 1 hr by scanning electron microscopic analysis; assay type: functional, organism-based
Staphylococcus aureus [17] = assay: Drug uptake in plasma membrane of Staphylococcus aureus ATCC 29213 at MBC measured after 30 mins using FITC-labeled compound by microscopic analysis; assay type: ADME, organism-based; settings: in vivo, 0.5 h; procedure, shortened: as §2
Lipid bilayer = assay: Induction of membrane disruption in PC/CL large unilamellar vesicles assessed as calcein-entrapped liposome leakage at 1 to 64 uM after 15 mins by spectrofluorophotometric assay relative to control; settings: artificial membrane, 0.25 h
Escherichia coli [18] = assay: Induction of outer membrane permeabilization in Escherichia coli ATCC 25922 at 4 uM by NPN-dye based assay relative to control
Procedure, shortened: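 Mid-log E. coli ATCC 25922 (OD600 0.2) incubated 30 min with NPN (10 μM) in 5 mM HEPES pH 7.4 with 5 mM glucose, then mixed 1:1 with peptide (1–64 μM). Fluorescence (ex 350/em 420 nm) recorded until it plateaued. Percent NPN uptake calculated relative to no peptide and to 10 μg/mL polymyxin B. Three independent experiments, triplicates.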

## CC[C@H](C)[C@H](NC(=O)CN)C(=O)NCC(=O)N[C@@H](C)C(=O)N[C@H](C(=O)N[C@@H](CC(C)C)C(=O)N[C@@H](CCCCN)C(=O)N[C@H](C(=O)N[C@@H](CC(C)C)C(=O)N[C@H](C(=O)N[C@H](C(=O)NCC(=O)N[C@@H](CC(C)C)C(=O)N1CCC[C@H]1C(=O)N[C@@H](C)C(=O)N[C@@H](CC(C)C)C(=O)N[C@H](C(=O)N[C@@H](CO)C(=O)N[C@@H](Cc1c[nH]c2ccccc12)C(=O)N[C@H](C(=O)N[C@@H](CCCCN)C(=O)N[C@@H](CCCNC(=N)N)C(=O)N[C@@H](CCCCN)C(=O)N[C@@H](CCCNC(=N)N)C(=O)N[C@@H](CCC(N)=O)C(=O)N[C@@H](CCC(N)=O)C(N)=O)[C@@H](C)CC)[C@@H](C)CC)[C@@H](C)O)[C@@H](C)O)C(C)C)C(C)C [MELITTIN]
Escherichia coli [1]
  Flu intensity: 4000 a.u.
Escherichia coli [2]
  Activity: Active
RAW264.7
  Activity: Toxic

## H-AARRILRWIFR-NH2
[3]
  Stability: Stable

## H-AARIILRWRFR-NH2
Escherichia coli [4]
  Activity: Active
Staphylococcus aureus [5]
  Activity: Active
Escherichia coli [6]
  Activity: Active
Escherichia coli [7]
  Activity: 99.99%
Escherichia coli [8]
  Flu intensity: 3000 a.u.
Pseudomonas aeruginosa [9]
  Activity: Active
Candida albicans [10]
  Activity: <=80%
Candida albicans [11]
  Activity: Active
Escherichia coli [12]
  Activity: Active
Staphylococcus aureus [13]
  Activity: Active
Pseudomonas aeruginosa [14]
  Activity: Active
Lipopolysaccharide (LPS)
  Activity: 180%
Staphylococcus aureus [15]
  Activity: Active
Escherichia coli [16]
  Activity: Active
Staphylococcus aureus [17]
  Drug uptake: Active
Lipid bilayer
  Activity: < 5%
Escherichia coli [18]
  Activity: >=50 - 51%
